{"source": "ChEMBL document CHEMBL4610110", "about": "“Targeting mPGES-1 by a Combinatorial Approach: Identification of the Aminobenzothiazole Scaffold to Suppress PGE2 Levels” (ACS Med Chem Lett, 2020)", "key": {"[1]": {"target": "T1, Prostaglandin E synthase (Homo sapiens, UniProt O14684)", "T1 sequence (O14684 whole entry)": "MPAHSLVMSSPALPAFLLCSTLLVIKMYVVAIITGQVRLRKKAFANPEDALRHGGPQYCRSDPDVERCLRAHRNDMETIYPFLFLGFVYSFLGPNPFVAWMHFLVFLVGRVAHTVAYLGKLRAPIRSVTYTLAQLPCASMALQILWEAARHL", "experiment": "Inhibition of mPGES1 in human A549 cells assessed as reduction in IL-1beta induced PGE2 release using PGH2 as substrate preincubated for 15 mins followed by substrate addition and measured after 1 min by RP-UV-HPLC analysis", "assay_type": "cell-based", "method_in_brief": "(§1)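 The enzyme source was microsomes from IL-1β-stimulated A549 cells in a cell-free assay. The read-out was enzymatic conversion of PGH2 (20 μM) to PGE2.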"}, "[2]": {"target": "T2, Prostaglandin E synthase (Homo sapiens) (UniProt O14684)", "T2 sequence (whole entry)": "T1 sequence (O14684 whole entry)", "experiment": "Inhibition of mPGES1 in human A549 cells assessed as reduction in IL-1beta induced PGE2 release incubated for 24 hrs by ELISA", "assay_type": "cell-based", "method_in_brief": "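A549 cells were incubated for 24 h at 5 or 10 μM in medium with 1% FBS and 10 ng/mL IL-1β. PGE2 released into the medium was quantified by ELISA against DMSO vehicle-treated cells. Values are mean ± SEM (pg/mL) of two independent experiments.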"}, "[3]": {"tested_on": "A549", "experiment": "Antiproliferative activity against human A549 cells assessed as inhibition of cell viability incubated for 24 hrs by MTT assay", "assay_type": "functional, cell-based", "conditions": "A549, 24 h", "method_in_brief": "(§2)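 A549 cells were exposed to test compounds in an MTT viability assay (5–100 μM for the 48 h and 72 h exposures). IC50 is the mean ± S.D. of single determinations from three independent experiments.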"}, "[4]": {"tested_on": "A549", "experiment": "Antiproliferative activity against human A549 cells assessed as inhibition of cell viability incubated for 48 hrs by MTT assay", "assay_type": "functional, cell-based", "conditions": "A549, 48 h", "method_in_brief": "as §2"}, "[5]": {"tested_on": "A549", "experiment": "Antiproliferative activity against human A549 cells assessed as inhibition of cell viability incubated for 72 hrs by MTT assay", "assay_type": "functional, cell-based", "conditions": "A549, 72 h", "method_in_brief": "as §2"}, "[6]": {"tested_on": "A549", "experiment": "Induction of programmed cell death in human A549 cells assessed as accumulation at subG0/G1 phase at 20 to 30 uM incubated for 48 hrs by propidium iodide staining based flow cytometric analysis relative to control", "assay_type": "functional", "method_in_brief": "(§3)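 A549 human lung epithelial cancer cells were exposed to compound at several concentrations for 48 or 72 h. DNA was then stained with propidium iodide, and the percentage of cells in each cycle phase was measured by flow cytometry. The hypodiploid subG0/G1 fraction was read as cell death. Values are mean ± SEM of two independent experiments, each run in triplicate.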"}, "[7]": {"tested_on": "A549", "experiment": "Induction of programmed cell death in human A549 cells assessed as accumulation at subG0/G1 phase at 20 to 30 uM incubated for 72 hrs by propidium iodide staining based flow cytometric analysis relative to control", "assay_type": "functional", "method_in_brief": "as §3"}, "[8]": {"target": "T2, Prostaglandin E synthase (Homo sapiens)", "experiment": "Inhibition of mPGES1 in human A549 cells assessed as reduction in IL-1beta induced PGE2 release by measuring residual activity at 10 uM using PGH2 as substrate preincubated for 15 mins followed by substrate addition and measured after 1 min by RP-UV-HPLC analysis relative to control", "assay_type": "cell-based", "method_in_brief": "as §1"}, "[9]": {"tested_on": "A549", "experiment": "Induction of cell cycle arrest in human A549 cells assessed as accumulation at G2/M phase at 30 uM incubated for 72 hrs by propidium iodide staining based flow cytometric analysis", "assay_type": "functional", "method_in_brief": "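A549 cells were treated at several concentrations for 48 or 72 h, then stained for DNA with propidium iodide. Cell-cycle phase percentages were read by flow cytometry. Values are means ± SEM of two independent experiments, each run in triplicate.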"}}, "note": "Active and inactive are the calls of the source. The rule behind the calls is not given here.", "data": [{"smiles": "O=C(Nc1nc2ccc(-c3cccc(CO)c3)cc2s1)c1ccc(F)cc1Cl", "values": [{"measurement": "IC50", "setting": "[1]", "result": 1.4, "unit": "µM"}, {"measurement": "inhibition", "setting": "[2]", "result": "Dose-dependent effect"}, {"measurement": "IC50", "setting": "[3]", "result": 98.2, "unit": "µM"}, {"measurement": "IC50", "setting": "[4]", "result": 71.4, "unit": "µM"}, {"measurement": "IC50", "setting": "[5]", "result": 28.5, "unit": "µM"}, {"measurement": "Activity", "setting": "[6]", "result": "inactive"}, {"measurement": "Activity", "setting": "[7]", "result": "inactive"}]}, {"smiles": "O=C(Nc1nc2cc(-c3cccc(CO)c3)ccc2s1)c1c(Cl)cccc1Cl", "values": [{"measurement": "Activity", "setting": "[8]", "result": "> 30", "unit": "%"}]}, {"smiles": "NC(=O)c1cccc(-c2ccc3sc(NC(=O)c4c(Cl)cccc4Cl)nc3c2)c1", "values": [{"measurement": "inhibition", "setting": "[8]", "result": "inactive"}]}, {"smiles": "O=C(Nc1nc2ccc(-c3cccc(CO)c3)cc2s1)c1ccccc1Br", "values": [{"measurement": "IC50", "setting": "[1]", "result": 0.7, "unit": "µM"}, {"measurement": "inhibition", "setting": "[2]", "result": "Dose-dependent effect"}, {"measurement": "IC50", "setting": "[3]", "result": 97.5, "unit": "µM"}, {"measurement": "IC50", "setting": "[4]", "result": 57.5, "unit": "µM"}, {"measurement": "IC50", "setting": "[5]", "result": 18.1, "unit": "µM"}, {"measurement": "Activity", "setting": "[9]", "result": "Active"}, {"measurement": "Activity", "setting": "[6]", "result": 5, "unit": "%"}, {"measurement": "Activity", "setting": "[7]", "result": 18, "unit": "%"}]}, {"smiles": "O=C1OC(O)C(c2cc3ccccc3s2)=C1Br", "note": "(stereo unspecified)", "values": [{"measurement": "IC50", "setting": "[3]", "result": 98.5, "unit": "µM"}, {"measurement": "IC50", "setting": "[4]", "result": 12.5, "unit": "µM"}, {"measurement": "IC50", "setting": "[5]", "result": 9.1, "unit": "µM"}]}, {"smiles": "O=C(Nc1nc2cc(-c3cccc(CO)c3)ccc2s1)c1ccc(F)cc1Cl", "values": [{"measurement": "Activity", "setting": "[8]", "result": "> 30", "unit": "%"}]}, {"smiles": "Cc1cc(C)c(C(=O)Nc2nc3cc(-c4cccc(C(N)=O)c4)ccc3s2)o1", "values": [{"measurement": "inhibition", "setting": "[8]", "result": "inactive"}]}, {"smiles": "O=C(Nc1nc2cc(-c3cccc(CO)c3)ccc2s1)c1ccccc1Br", "values": [{"measurement": "Activity", "setting": "[8]", "result": "> 30", "unit": "%"}]}, {"smiles": "Cc1cc(C)c(C(=O)Nc2nc3ccc(-c4cccc(CO)c4)cc3s2)o1", "values": [{"measurement": "IC50", "setting": "[1]", "result": 2.6, "unit": "µM"}, {"measurement": "inhibition", "setting": "[2]", "result": "Dose-dependent effect"}, {"measurement": "IC50", "setting": "[3]", "result": 95, "unit": "µM"}, {"measurement": "IC50", "setting": "[4]", "result": 63.2, "unit": "µM"}, {"measurement": "IC50", "setting": "[5]", "result": 55.2, "unit": "µM"}]}, {"smiles": "Cc1cc(C)c(C(=O)Nc2nc3cc(-c4cccc(CO)c4)ccc3s2)o1", "values": [{"measurement": "Activity", "setting": "[8]", "result": "> 30", "unit": "%"}]}, {"smiles": "NC(=O)c1cccc(-c2ccc3sc(NC(=O)c4ccc(F)cc4C(F)(F)F)nc3c2)c1", "values": [{"measurement": "IC50", "setting": "[1]", "result": 1.7, "unit": "µM"}, {"measurement": "inhibition", "setting": "[2]", "result": "Dose-dependent effect"}, {"measurement": "IC50", "setting": "[3]", "result": 98.3, "unit": "µM"}, {"measurement": "IC50", "setting": "[4]", "result": 50.6, "unit": "µM"}, {"measurement": "IC50", "setting": "[5]", "result": 19.2, "unit": "µM"}, {"measurement": "Activity", "setting": "[6]", "result": 6, "unit": "%"}, {"measurement": "Activity", "setting": "[7]", "result": 7, "unit": "%"}]}]}
